Measurements taken from ChEMBL document CHEMBL1821702, “8,8-Dimethyldihydroberberine with improved bioavailability and oral efficacy on obese and diabetic mouse models” (Bioorg Med Chem, 2010).
Blank lines part the entries; values can stand above or below the compound they belong to. The source made the active and inactive calls. No cut-off for these calls is given here.

Legend:
Rattus norvegicus [1] = species on record: Rattus norvegicus; test: Induction of AMPK-dependent ACC phosphorylation in 2 hrs serum starved rat differentiated L6 myotubes after 1 hr
Outline: (§1)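 Fully differentiated L6 myotubes were serum-starved 2 h, then treated 1 h across a dose series. Phospho-AMPK (Thr172) and phospho-ACC (Ser79) were detected by Western blot. Three independent experiments.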

L6 [2] = test: Cytotoxicity against rat L6 cells upto 10 uM after 24 hrs by MTT assay; assay type: cell-based; conditions: l6, 24 h
Outline: (§2)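 Differentiated L6 myoblasts were exposed to a concentration range of compounds for 24 h at 37 °C. MTT (5 mg/mL) was added for 3 h, formazan was dissolved in DMSO, and absorbance was read at 550 nm against 690 nm reference. Mean of three independent experiments ± SE.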

Rattus norvegicus [3] = species on record: Rattus norvegicus; test: Induction of AMPK phosphorylation in 2 hrs serum starved rat differentiated L6 myotubes after 1 hr; outline: as §1
L6 [4] = test: Cytotoxicity against rat L6 cells upto 40 uM after 24 hrs by MTT assay; assay type: cell-based; conditions: l6, 24 h; outline: as §2
L6 [5] = test: Increase in glucose uptake in rat differentiated L6 myotubes after 1 hr relative to untreated control; assay type: functional
Outline: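 Fully differentiated L6 myotubes were serum-starved 2 h, then treated with compound for 15 min to 2 h (dose series at 1 h). Glucose uptake was measured relative to DMSO control. Mean of three independent experiments ± SE.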

Mus musculus [6] = test: Antidiabetic activity in C57BLKS/J-db/db mouse assessed as reduction of fasting blood glucose level at 250 mg/kg/day, po for 5 weeks; assay type: functional, organism-based
Mus musculus [7] = test: Antiobese activity in C57BLKS/J-db/db mouse assessed as decrease in plasma triglyceride level at 250 mg/kg/day, po […]; assay type: functional; parameters: scale not given: the % may be the effect or the level left
Outline: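 db/db mice were gavaged once daily in 0.5% microcrystalline cellulose/1.6% lactose vehicle for 6 weeks and killed after the final dose. Plasma triglycerides were measured with a colorimetric triglyceride assay kit.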

Mus musculus [8] = test: Antidiabetic activity in high fat diet-fed C57BL/6J mouse assessed as decrease in plasma insulin level at 250 mg/kg/day, po for 4 weeks; assay type: functional; parameters: scale not given: the % may be the effect or the level left
Outline: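 DIO male C57BL/6J mice (60 kcal% fat diet for 8 weeks) were gavaged daily in 0.5% microcrystalline cellulose/1.6% lactose vehicle. Plasma insulin was determined by ELISA after 4 weeks of treatment. Mean ± SE, n = 5–8.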

Mus musculus [9] = test: Antiobese activity in high fat diet-fed C57BL/6J mouse assessed as decrease in plasma triglyceride level at 250 mg/kg/day, po for 6 weeks; assay type: functional; parameters: scale not given: the % may be the effect or the level left
Outline: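 DIO male C57BL/6J mice received daily oral dosing in cellulose/lactose vehicle for 6 weeks and were killed after the final dose. Plasma and liver triglycerides were measured by triglyceride assay kit, and fat depots were weighed.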

Mus musculus [10] = test: Antidiabetic activity in high fat diet-fed C57BL/6J mouse assessed as decrease in blood glucose level at 250 mg/kg/day, po for 4 weeks measured after 60 mins by intraperitoneal glucose tolerance test; assay type: functional, organism-based
Outline: (§3)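 High-fat-diet (60 kcal%, 8 weeks) male C57BL/6J mice were randomized by body weight and fed glucose, then dosed orally once daily in cellulose/lactose vehicle. ipGTT was done at 4 weeks: D-glucose 2 g/kg ip, glucometer readings at 0, 15, 30, 60, 90 and 120 min. n = 5–8.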

Mus musculus [11] = test: Antidiabetic activity in C57BLKS/J-db/db mouse assessed as decrease in area under curve at 50 mg/kg/day, po for 4 weeks by insulin tolerance test; assay type: functional; parameters: scale not given: the % may be the effect or the level left
Mus musculus [12] = test: Antidiabetic activity in high fat diet-fed C57BL/6J mouse assessed as decrease in blood glucose level at 250 mg/kg/day, po for 4 weeks measured after 120 mins by intraperitoneal glucose tolerance test; assay type: functional, organism-based; outline: as §3

- Activity (Rattus norvegicus [1]): Dose-dependent effect
- Activity (Rattus norvegicus [3]): Dose-dependent effect
Compound: CCC1(CC)c2c(ccc(OC)c2OC)CC2=[N+]1CCc1cc3c(cc12)OCO3.[Cl-] [8,8-Diethyldihydroberberine]
- Activity (L6 [2]): Toxic

Compound: CCCC1(CCC)c2c(ccc(OC)c2OC)CC2=[N+]1CCc1cc3c(cc12)OCO3.[Cl-] [8,8-Dipropyldihydroberberine]
- Activity (L6 [4]): Non-toxic
- Activity (L6 [5]): 62%

Compound: CN(C)C(=N)NC(=N)N [METFORMIN]
- Activity (Mus musculus [6]): Active
- Activity (Mus musculus [7]): 23%
- Activity (Mus musculus [8]): 43%
- Activity (Mus musculus [9]): 33%
- Activity (Mus musculus [10]): Active
- Activity (Mus musculus [11]): 14%
- Activity (Mus musculus [12]): Active
